According to ChEMBL document CHEMBL1127457, “Nonpeptide renin inhibitors with good intraduodenal bioavailability and efficacy in dog” (J Med Chem, 1994):

System: not listed separately
Assay: Partition coefficient (logD6.5)
Details: octanol/water, pH 6.5
`CCCC[C@H](N[C@@H](Cc1ccccc1)C(=O)N1CCC(OCOC)CC1)C(=O)N[C@@H](CC1CCCCC1)[C@@H](O)C[C@H](C(=O)NCCNc1n[nH]c(N)n1)C(C)C` showed a logD of 4.1. Work on `CCCC[C@H](O[C@@H](Cc1ccccc1)C(=O)N1CCC(OCOC)CC1)C(=O)N[C@@H](CC1CCCCC1)[C@@H](O)C[C@H](C(=O)NCCCNc1nnc(N)[nH]1)C(C)C` yielded a logD of 4.3. For `CCCC[C@H](N[C@@H](Cc1ccccc1)C(=O)N1CCC(OCOC)CC1)C(=O)N[C@@H](CC1CCCCC1)[C@@H](O)C[C@H](C(=O)NCc1cccnc1)C(C)C`, the logD was > 5. With `CCCC[C@H](N[C@@H](Cc1ccccc1)C(=O)N1CCC(OCOC)CC1)C(=O)N[C@@H](CC1CCCCC1)[C@@H](O)C[C@H](C(=O)NCCC1CCCCC1)C(C)C` the logD was > 5.

System: not listed separately
Assay: Average peak plasma concentration of compound after 10 mg/kg intraduodenal administration to Ferret
Details: in vivo
In the case of `CCCC[C@H](N[C@@H](Cc1ccccc1)C(=O)N1CCC(OCOC)CC1)C(=O)N[C@@H](CC1CCCCC1)[C@@H](O)C[C@H](C(=O)NCc1cccnc1)C(C)C`, the Cmax is reported as > 4920 ng/mL.

System: not listed separately
Assay: Average area under curve at 10 mg/kg dose after intraduodenal administration to Ferret
Details: in vivo
For `CCCC[C@H](N[C@@H](Cc1ccccc1)C(=O)N1CCC(OCOC)CC1)C(=O)N[C@@H](CC1CCCCC1)[C@@H](O)C[C@H](C(=O)NCc1cccnc1)C(C)C`, the AUC was > 8170 ng·h/mL.

System: not listed separately
Assay: Oral bioavailability in ferret
Details: in vivo
For `CCCC[C@H](N[C@@H](Cc1ccccc1)C(=O)N1CCC(OCOC)CC1)C(=O)N[C@@H](CC1CCCCC1)[C@@H](O)C[C@H](C(=O)NCc1cccnc1)C(C)C`, the bioavailability was > 98%.

System: not listed separately
Assay: Average peak plasma concentration of compound after 1 mg/kg intravenous administration to rat
Details: in vivo
With `CCCC[C@H](N[C@@H](Cc1ccccc1)C(=O)N1CCC(OCOC)CC1)C(=O)N[C@@H](CC1CCCCC1)[C@@H](O)C[C@H](C(=O)NCc1cccnc1)C(C)C` the Cmax was 560 ng/mL.

Same assay, conditions: plasma
`CCCC[C@H](N[C@@H](Cc1ccccc1)C(=O)N1CCC(OCOC)CC1)C(=O)N[C@@H](CC1CCCCC1)[C@@H](O)C[C@H](C(=O)NCCNc1n[nH]c(N)n1)C(C)C` gave a Cmax of 810 ng/mL. For `CCCC[C@H](N[C@@H](Cc1ccccc1)C(=O)N1CCC(OCOC)CC1)C(=O)N[C@@H](CC1CCCCC1)[C@@H](O)C[C@H](C(=O)NCCC1CCCCC1)C(C)C`, the Cmax was 140 ng/mL.

System: not listed separately
Assay: Average peak plasma concentration of compound after 1 mg/kg intravenous administration to Ferret
Details: in vivo
Work on `CCCC[C@H](N[C@@H](Cc1ccccc1)C(=O)N1CCC(OCOC)CC1)C(=O)N[C@@H](CC1CCCCC1)[C@@H](O)C[C@H](C(=O)NCc1cccnc1)C(C)C` yielded a Cmax of 3480 ng/mL.

Species: Homo sapiens
Details: Liver, Microsome
`CCCC[C@H](N[C@@H](Cc1ccccc1)C(=O)N1CCC(OCOC)CC1)C(=O)N[C@@H](CC1CCCCC1)[C@@H](O)C[C@H](C(=O)NCc1cccnc1)C(C)C` gave a Rate (nM min-1 (nM of cytochrome P450)-1) of 2.27.

System: not listed separately
Assay: Average peak plasma concentration of compound after 10 mg/kg intraduodenal administration to rat
Details: in vivo
For `CCCC[C@H](N[C@@H](Cc1ccccc1)C(=O)N1CCC(OCOC)CC1)C(=O)N[C@@H](CC1CCCCC1)[C@@H](O)C[C@H](C(=O)NCc1cccnc1)C(C)C`, the Cmax was 2320 ng/mL.

Same assay, conditions: plasma
Molecule `CCCC[C@H](N[C@@H](Cc1ccccc1)C(=O)N1CCC(OCOC)CC1)C(=O)N[C@@H](CC1CCCCC1)[C@@H](O)C[C@H](C(=O)NCCNc1n[nH]c(N)n1)C(C)C` has a Cmax of 190 ng/mL. Work on `CCCC[C@H](N[C@@H](Cc1ccccc1)C(=O)N1CCC(OCOC)CC1)C(=O)N[C@@H](CC1CCCCC1)[C@@H](O)C[C@H](C(=O)NCCC1CCCCC1)C(C)C` yielded a Cmax of 30 ng/mL.

Target: T1, Renin (Homo sapiens, UniProt P00797)
T1 sequence (P00797 whole entry): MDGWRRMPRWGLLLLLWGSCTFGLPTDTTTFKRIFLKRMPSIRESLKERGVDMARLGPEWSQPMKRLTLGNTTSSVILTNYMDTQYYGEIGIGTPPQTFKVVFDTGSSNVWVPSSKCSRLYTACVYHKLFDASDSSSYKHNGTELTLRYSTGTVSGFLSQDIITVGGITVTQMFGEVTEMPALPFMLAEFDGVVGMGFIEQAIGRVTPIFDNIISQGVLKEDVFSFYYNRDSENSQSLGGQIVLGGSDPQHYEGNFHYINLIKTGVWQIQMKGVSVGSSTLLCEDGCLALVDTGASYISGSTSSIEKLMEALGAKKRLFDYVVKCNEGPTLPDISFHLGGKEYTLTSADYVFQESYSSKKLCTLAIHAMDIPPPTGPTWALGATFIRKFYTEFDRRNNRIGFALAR
Assay: Tested in vitro for its ability to inhibit the human plasma renin at pH of 7.4
Format: cell-free
Details: not given
With `CCCC[C@H](O[C@@H](Cc1ccccc1)C(=O)N1CCC(OCOC)CC1)C(=O)N[C@@H](CC1CCCCC1)[C@@H](O)C[C@H](C(=O)NCCCNc1nnc(N)[nH]1)C(C)C` the IC50 was 1.7 nM.

Target: T1, Renin
Assay: Tested in vitro for its ability to inhibit the human plasma renin
Format: cell-free
Details: not given
Procedure, shortened: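 IC50 against renin in plasma from the named species (dog, ferret, human, rat); single determination in most cases.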
Work on `CCCC[C@H](N[C@@H](Cc1ccccc1)C(=O)N1CCC(OCOC)CC1)C(=O)N[C@@H](CC1CCCCC1)[C@@H](O)C[C@H](C(=O)NCCNc1n[nH]c(N)n1)C(C)C` yielded an IC50 of 6.1 nM. In the case of `CCCC[C@H](N[C@@H](Cc1ccccc1)C(=O)N1CCC(OCOC)CC1)C(=O)N[C@@H](CC1CCCCC1)[C@@H](O)C[C@H](C(=O)NCCC1CCCCC1)C(C)C`, the IC50 is reported as 40 nM.

System: not listed separately
Assay: Average area under curve for the compound at 1 mg/kg dose after intravenous administration to rat
Details: in vivo
`CCCC[C@H](N[C@@H](Cc1ccccc1)C(=O)N1CCC(OCOC)CC1)C(=O)N[C@@H](CC1CCCCC1)[C@@H](O)C[C@H](C(=O)NCCNc1n[nH]c(N)n1)C(C)C` gave an AUC of 318 ng·h/mL. `CCCC[C@H](N[C@@H](Cc1ccccc1)C(=O)N1CCC(OCOC)CC1)C(=O)N[C@@H](CC1CCCCC1)[C@@H](O)C[C@H](C(=O)NCc1cccnc1)C(C)C` showed an AUC of 228 ng·h/mL. Work on `CCCC[C@H](N[C@@H](Cc1ccccc1)C(=O)N1CCC(OCOC)CC1)C(=O)N[C@@H](CC1CCCCC1)[C@@H](O)C[C@H](C(=O)NCCC1CCCCC1)C(C)C` yielded an AUC of 82 ng·h/mL.

System: not listed separately
Assay: Oral bioavailability in rat
Details: in vivo, intraduodenal, 10 mg/kg
`CCCC[C@H](N[C@@H](Cc1ccccc1)C(=O)N1CCC(OCOC)CC1)C(=O)N[C@@H](CC1CCCCC1)[C@@H](O)C[C@H](C(=O)NCCNc1n[nH]c(N)n1)C(C)C` showed a bioavailability of 2%. `CCCC[C@H](N[C@@H](Cc1ccccc1)C(=O)N1CCC(OCOC)CC1)C(=O)N[C@@H](CC1CCCCC1)[C@@H](O)C[C@H](C(=O)NCCC1CCCCC1)C(C)C` gave a bioavailability of 4%.

Same assay, conditions: in vivo, po
`CCCC[C@H](N[C@@H](Cc1ccccc1)C(=O)N1CCC(OCOC)CC1)C(=O)N[C@@H](CC1CCCCC1)[C@@H](O)C[C@H](C(=O)NCc1cccnc1)C(C)C` gave an F of 160%.

System: not listed separately
Assay: Partition coefficient (logD7.4)
Details: octanol/water, pH 7.4
With `CCCC[C@H](N[C@@H](Cc1ccccc1)C(=O)N1CCC(OCOC)CC1)C(=O)N[C@@H](CC1CCCCC1)[C@@H](O)C[C@H](C(=O)NCCNc1n[nH]c(N)n1)C(C)C` the logD was 4.2. With `CCCC[C@H](O[C@@H](Cc1ccccc1)C(=O)N1CCC(OCOC)CC1)C(=O)N[C@@H](CC1CCCCC1)[C@@H](O)C[C@H](C(=O)NCCCNc1nnc(N)[nH]1)C(C)C` the logD was 4.2. For `CCCC[C@H](N[C@@H](Cc1ccccc1)C(=O)N1CCC(OCOC)CC1)C(=O)N[C@@H](CC1CCCCC1)[C@@H](O)C[C@H](C(=O)NCc1cccnc1)C(C)C`, the logD was > 5. In the case of `CCCC[C@H](N[C@@H](Cc1ccccc1)C(=O)N1CCC(OCOC)CC1)C(=O)N[C@@H](CC1CCCCC1)[C@@H](O)C[C@H](C(=O)NCCC1CCCCC1)C(C)C`, the logD is reported as > 5.

System: not listed separately
Assay: Average area under curve for the compound at 10 mg/kg dose after intraduodenal administration to rat
Details: in vivo
Molecule `CCCC[C@H](N[C@@H](Cc1ccccc1)C(=O)N1CCC(OCOC)CC1)C(=O)N[C@@H](CC1CCCCC1)[C@@H](O)C[C@H](C(=O)NCCNc1n[nH]c(N)n1)C(C)C` has an AUC of 94.8 ng·h/mL. For `CCCC[C@H](N[C@@H](Cc1ccccc1)C(=O)N1CCC(OCOC)CC1)C(=O)N[C@@H](CC1CCCCC1)[C@@H](O)C[C@H](C(=O)NCc1cccnc1)C(C)C`, the AUC was 3670 ng·h/mL. In the case of `CCCC[C@H](N[C@@H](Cc1ccccc1)C(=O)N1CCC(OCOC)CC1)C(=O)N[C@@H](CC1CCCCC1)[C@@H](O)C[C@H](C(=O)NCCC1CCCCC1)C(C)C`, the AUC is reported as 37 ng·h/mL.

System: not listed separately
Assay: Average area under curve for compound at 1 mg/kg dose intravenous administration to Ferret
Details: in vivo
For `CCCC[C@H](N[C@@H](Cc1ccccc1)C(=O)N1CCC(OCOC)CC1)C(=O)N[C@@H](CC1CCCCC1)[C@@H](O)C[C@H](C(=O)NCc1cccnc1)C(C)C`, the AUC was 827 ng·h/mL.
